Here are results for 16 molecules from ChEMBL document CHEMBL1240421, “Synthesis and evaluation of graveoline and graveolinine derivatives with potent anti-angiogenesis activities” (Eur J Med Chem, 2010).

Molecules are shown by their SMILES. Calls of active or inactive are those of the source. The calls are words filed in the database; no cut-off is given here.

For assay [1], the system named is NCI-H460. Briefly: Cytotoxicity against human NCI-H460 cells after 48 hrs by MTT assay. To be noted: NCI-H460, 48 h. It is filed as functional, cell-based. The essentials:
(§1)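 Cells seeded at 5000 per well, exposed to a range of concentrations. MTT step, then 4 h further incubation. Formazan dissolved in DMSO, OD read at 490 nm. Triplicate wells; IC50 taken from curves of mean OD versus concentration.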

A short description of assay [2]: Cytotoxicity against human GLC82 cells after 48 hrs by MTT assay. Format: functional, cell-based. The conditions noted are these: GLC82, 48 h. The essentials: as §1
Assay [3] has as its system HUVEC. Briefly: Cytotoxicity against HUVEC cells after 48 hrs by MTT assay. Format: cell-based. The conditions noted are these: Homo sapiens. In short, it runs like this: as §1
Assay [4] has as its system HUVEC. Briefly: Inhibition of HUVEC cell adhesion to collagen at 30 uM after 3 hrs.
Assay [5] deals with HUVEC. Briefly: Inhibition of HUVEC cell adhesion to collagen at 15 uM. To be noted: Homo sapiens.
The species entered for assay [6] is Gallus gallus. Briefly: Antiangiogenic activity in fertilized chicken eggs at 30 ug/10 uL after 48 hrs by CAM assay. Format: functional. To be noted: Egg. The essentials:
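Test agent applied to the chick CAM at 30 µg/10 µL, 10 eggs per treatment; 0.9% NaCl as negative control, thalidomide as positive control. After 48 h, CAMs fixed in 4% paraformaldehyde, vessels counted in three random microscope fields around the filter disc.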

The subject of assay [7] is HUVEC. Briefly: Inhibition of HUVEC cell adhesion to collagen at 30 uM after 1 hr. The conditions noted are these: Homo sapiens. It is filed as functional. In short, it runs like this: (§2)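 Wells coated overnight at room temperature with rat tail tendon type I collagen in PBS, blocked with 0.2% BSA for 2 h at 37 °C. HUVEC resuspended in DMEM and added at 10⁴ cells/ml with compound, incubated 1 or 3 h at 37 °C. After washing, attached cells stained with 0.2% crystal violet and solubilized in 2% SDS; OD at 570 nm. Triplicate wells, three independent experiments.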

For assay [8], the system named is HUVEC. Briefly: Inhibition of HUVEC cell adhesion to collagen at 15 uM after 3 hrs. Format: functional. To be noted: Homo sapiens. The essentials:
as §2

Assay [9] concerns HUVEC. Briefly: Inhibition of HUVEC cell adhesion to collagen at 15 uM after 1 hr. Format: functional, cell-based. To be noted: Homo sapiens. The essentials:
as §2

For assay [10], the system named is HUVEC. Briefly: Inhibition of migration of HUVEC cellss at 15 to 30 uM. It is filed as functional, Homo sapiens. The essentials: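 Scratch-wound assay: HUVEC plated at 20 000 cells per well, monolayer scraped with a rubber policeman, then incubated 24 h with or without compound. Two random pictures per wound; migration area measured. Triplicate measurements, at least three experiments.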

Take `COc1ccc(-c2cc(NCCCO)c3ccccc3n2)cc1`: the IC50 came to 24 µM in assay [1], 40.9 µM in assay [2] and 47.6 µM in [3]. In [4], the “inhibition (INH)” value came to 56.4%. The inhibition at 15 µM in assay [5] was 45.3%.
Taken in the same sequence, the figures for `COc1cc(-c2ccc(C)cc2)nc2ccccc12` were over 100 µM, over 100 µM, over 100 µM, 20.3% and 35.4%.
`Cc1ccc(-c2cc(NCCCO)c3ccccc3n2)cc1`: the values for the IC50 in assay [1], in assay [2] and in assay [3] were 48.1 µM, 60.3 µM and 63.5 µM, respectively. Further, the outcome in [6] was Active. In assay [4], the “inhibition (INH)” value stood at 33.8%. This molecule also gave an inhibition at 15 µM in assay [5] of 44.2%.
`Cc1ccc(-c2cc(Cl)c3ccccc3n2)cc1`: the IC50 in [1], in [2] and in assay [3] was over 100 µM each time. Besides, the “inhibition (INH)” value in [4] worked out at 35.2%. The molecule also returned an inhibition at 15 µM in [5] of 39%.
For `Clc1cc(-c2ccc(CNCCCN3CCOCC3)cc2)nc2ccccc12`, the IC50 came to 21.1 µM in assay [1], 30.6 µM in assay [2] and 22.4 µM in assay [3]. Moreover, the “inhibition (INH)” value in assay [4] came to 72.3%. This molecule came in with an inhibition at 15 µM in assay [5] of 67.8%.
Turning to `COc1ccc(Nc2cc(-c3ccc(C)cc3)nc3ccccc23)cc1`, the IC50 was 24.2 µM in assay [1], 34.2 µM in [2] and 14.3 µM in assay [3]. The outcome in [6] was Active. For the same molecule, the “inhibition (INH)” value in assay [4] is recorded as 48.1%. Moreover, the inhibition at 15 µM in assay [5] stood at 42.4%.
Take `Cc1ccc(-c2cc(NCCN(C)C)c3ccccc3n2)cc1`: the IC50 in assay [1] was 6.1 µM; in [2], 20.6 µM; in assay [3], 30.3 µM. In [6], the outcome was Active. For the same molecule, the “inhibition (INH)” value in assay [4] was determined as 48.2%. Further, at 15 µM the inhibition in assay [5] was 52.2%.
Take `CN(C)CCCNCc1ccc(-c2cc(=O)c3ccccc3n2C)cc1`: the figures for the IC50 in [1], in assay [2] and in assay [3] were over 100 µM, over 100 µM and 99.7 µM, respectively. In addition, the “inhibition (INH)” value in [4] was determined as 42%. Also, in [5], the inhibition at 15 µM is 31.9%.
As to `c1ccc2c(NCCCN3CCOCC3)cc(-c3ccc(CNCCCN4CCOCC4)cc3)nc2c1`, the IC50 in assay [1] was 42.3 µM; in [2], 34.4 µM; in [9] it was over 100 µM; in [3], 56.5 µM. Also, the inhibition at 30 µM in [7] was found to be 15.8%. The inhibition at 15 µM in [8] amounted to 46.2%. In [10], the “inhibition (INH)” value stood at 49.2%.
As to `Cc1ccc(-c2cc(=O)c3ccccc3n2C)cc1`, the half-inhibitory concentration (IC50) in [1], in assay [2] and in [3] was over 100 µM throughout. Besides, in [4], the “inhibition (INH)” value is given as 8.1%. Also, the inhibition at 15 µM in [5] was 30.3%.
Consider `COc1cc(-c2ccc(COC(=O)c3cccs3)cc2)nc2ccccc12`, for which the IC50 in assay [1], in assay [2] and in [3] was over 100 µM each time. Also, in assay [4], the “inhibition (INH)” value is 27.4%. In assay [5], this molecule showed an inhibition at 15 µM of 37.4%.
For `COc1ccc(-c2cc(NCCO)c3ccccc3n2)cc1`, the IC50 came to 38.3 µM in assay [1], 56.2 µM in assay [2] and 74.1 µM in assay [3]. Moreover, the “inhibition (INH)” value in assay [4] is 54.9%. Moreover, at 15 µM the inhibition in assay [5] was 54.1%.
For `COc1ccc(-c2cc(Cl)c3ccccc3n2)cc1`, the IC50 in [1], in [2] and in assay [3] was over 100 µM each time. For the same molecule, the “inhibition (INH)” value in [4] is 48.2%. The same molecule returned an inhibition at 15 µM in [5] of 52.6%.
Take `Cc1ccc(-c2cc(NCCCN3CCOCC3)c3ccccc3n2)cc1`: the values for the IC50 in assay [1], in assay [2] and in assay [3] were 11.5 µM, 49.5 µM and 45.2 µM, respectively. Moreover, the outcome in assay [6] was Active. In addition, the “inhibition (INH)” value in assay [4] came to 49.2%. The same molecule registered an inhibition at 15 µM in assay [5] of 47.2%.
On to `COc1cc(-c2ccc(CO)cc2)nc2ccccc12`, for which the IC50 in assay [1], in assay [2] and in assay [3] was over 100 µM throughout. Besides, the “inhibition (INH)” value in [4] is 19.4%. In [5], this molecule had an inhibition at 15 µM of 27.5%.
Regarding `Cc1ccc(-c2cc(NCCO)c3ccccc3n2)cc1`, the IC50 worked out at 53.7 µM in assay [1], 61.1 µM in assay [2] and 73.7 µM in [3]. Also, in [6], the outcome was Active. In addition, the “inhibition (INH)” value in assay [4] worked out at 40%. Moreover, in assay [5], the inhibition at 15 µM was 38.3%.
